TRPC4 inh – TRPC4 (mouse) channel inhibition; Q9QUQ5; HEK293 TRPC4beta/mu-opioid, DAMGO-evoked Fluo4 calcium flux; stronger effect = lower value; B-score at 10 µM; 300,000 compounds, 0.39% hits; AID 2247;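 active = B-score over 3 SD under the library average, no early fluorescence shift, positive overall ratio signal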
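test system = HEK293 cells with stable TRPC4beta plus mu-opioid receptor expression | detection = Fluo4 Ca2+ flux fluorescence | read-out = integrated fluorescence ratio relative to baseline, converted to per-well B score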
Kir21 block – inhibitors of mouse Kir2.1 inward-rectifier potassium channel. 310,000 compounds, 0.85% hits. B-score at 10 µM. HEK293-Kir2.1, FluxOR thallium flux fluorescence; stronger effect = lower value;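 active = fluorescence ratio B-score at or below minus 3 SD of library scores, with starting-brightness B-score within 2 SD, cut at about -4.2 in these data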;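 note: channel flux triggered by added potassium and thallium sulfate stimulus; B-score of peak minus minimum fluorescence over baseline after thallium stimulus; more negative B-score means stronger Kir2.1 block with less thallium influx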
Target sequence (P35561 whole entry, looked up): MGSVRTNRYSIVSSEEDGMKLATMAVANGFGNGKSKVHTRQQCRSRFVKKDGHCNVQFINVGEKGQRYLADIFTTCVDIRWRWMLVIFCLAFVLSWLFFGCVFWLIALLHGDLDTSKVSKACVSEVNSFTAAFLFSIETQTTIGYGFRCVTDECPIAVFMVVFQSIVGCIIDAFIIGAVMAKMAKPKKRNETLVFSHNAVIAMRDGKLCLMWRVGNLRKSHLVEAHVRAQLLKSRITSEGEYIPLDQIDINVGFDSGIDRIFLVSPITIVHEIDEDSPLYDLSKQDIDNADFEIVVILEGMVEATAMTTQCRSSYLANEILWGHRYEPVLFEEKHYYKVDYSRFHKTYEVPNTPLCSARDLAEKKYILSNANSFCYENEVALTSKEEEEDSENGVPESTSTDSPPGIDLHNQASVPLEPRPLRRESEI
TRPC6 inhibitor – inhibitors of mouse TRPC6 channel; B-score at 10 µM; 310,000 compounds, 1.1% hits; HEK293-TRPC6, membrane potential dye, ACh-evoked depolarization; stronger effect = lower value;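 active = B-score under library mean minus 3 SD, initial fluorescence not abnormally high, positive integrated signal ratio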;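 note: B-score derived from integrated fluorescence ratio over the kinetic read; more negative B-score means stronger inhibition of depolarization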
TRPC4 PAM – allosteric potentiators of mouse TRPC4 channel | Q9QUQ5 | HEK293 TRPC4beta/mu-opioid, DAMGO EC20, Fluo-4 Ca2+ flux; stronger effect = higher value | B-score at 10 µM | 310,000 compounds, 0.42% hits;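 active = B-score of calcium response area above 5 SD of library B-scores, with initial fluorescence ratio within 5 SD of library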;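 note: B-score of integrated fluorescence ratio over time as area under calcium response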
TRPC4 agonist – TRPC4 (mouse) channel activation; HEK293 TRPC4beta/mu-opioid, Fluo4 calcium fluorescence; stronger effect = higher value; B-score at 10 µM; Q9QUQ5; 310,000 compounds, 0.49% hits;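 active = B-score above 5 SD of library B-scores, and initial fluorescence ratio not above library mean plus 5 SD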;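 note: positive B-score marks a calcium rise read as TRPC4 activation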
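Assay system – TRPC4beta and mu-opioid receptor HEK293 stable cells · Measured by – Fluo4 fluorescence, kinetic · Schedule – dye loading 45 min room temperature, 110 s kinetic read · Read-out – B-scored integrated calcium fluorescence ratio · Controls – buffer and maximal DAMGO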
TRPC6 activator – mouse TRPC6 channel activation | HEK293-TRPC6 membrane potential dye fluorescence; stronger effect = higher value | B-score at 10 µM | 310,000 compounds, 0.13% hits;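 active = B-score of the integrated fluorescence ratio above library mean plus 3 SD, and starting fluorescence ratio within library mean plus 5 SD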;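 note: higher score means more depolarization so channel activation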
TRPC4 sel inh 2 – mouse TRPC4 off-target activity of TRPC6 inhibitors, second screen; AID 2776; 920 compounds, 42% hits; inhibition, % at 10 µM; shares compounds with TRPC6 inhibitor; HEK293 TRPC4/MOR, membrane potential dye fluorescence; channel activated by saturating DAMGO dose;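 active = compounds whose fluorescence signal differed from control wells by over 3 SD, either direction, in both duplicate plates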
TRPC4 spec – tests whether TRPC6 inhibitors also affect mouse TRPC4; HEK293 TRPC4/mu-opioid, membrane potential fluorescence; activity change, negative = inhibition, % at 10 µM; shares compounds with TRPC6 inhibitor; 920 compounds, 61% hits;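 active = rise or fall in signal beyond 3 SD of buffer-only wells in both replicate plates, either sign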;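 note: integrated kinetic ratio of fluorescence range over baseline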
HEK293 MPD ctr 2-1 – second counter-screen for TRPC6 inhibitors: parental HEK293 cells. shares compounds with TRPC6 inhibitor. parental HEK293 membrane potential dye fluorescence; maximal acetylcholine challenge after compound addition. signal change vs control, % at 10 µM. 920 compounds, 31% hits. AID 2779;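 active = membrane potential signal moving either way by over 3 SD of the maximum-effect control, in both duplicate plates, meaning non-specific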
HEK293 MPD ctr-1 – checks TRPC6 inhibitor effects in parental HEK293 cells; shares compounds with TRPC6 inhibitor; parental HEK293 membrane potential dye fluorescence; membrane potential signal change, % at 10 µM; 920 compounds, 60% hits; AID 2780;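 active = membrane potential signal shifting up or down by more than 3 SD of buffer-only wells, on both duplicate plates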
HEK293 MPD ctr-2 – checks TRPC6 modulator effects in parental HEK293 cells; shares compounds with TRPC6 inhibitor; membrane potential dye fluorescence; 2,400 compounds, 51% hits; AID 488924; membrane potential signal change, % at 10 µM;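 active = membrane potential signal moves up or down beyond 5 SD from buffer-only wells, on both duplicate plates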
HEK293 MPD ctr 2-2 – second check of TRPC6 modulator effects in parental HEK293 cells; inhibition, % at 10 µM; shares compounds with TRPC6 inhibitor; 2,400 compounds, 14% hits; membrane potential dye fluorescence; after compound, maximal acetylcholine stimulation;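 active = membrane potential signal drops by more than 5 SD from the mean control signal, in both duplicate plates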;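 note: plate controls were acetylcholine ECmax control wells for no effect and buffer only wells for full effect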
TRPC4/MOR mod – tests whether TRPC6 modulators also affect mouse TRPC4. shares compounds with TRPC6 inhibitor. 2,400 compounds, 69% hits. percent change from control (negative = decrease, positive = increase), % at 10 µM. HEK293 TRPC4/mu-opioid, membrane potential fluorescence;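 active = membrane potential signal moved up or down beyond 5 SD of buffer control wells, in both duplicate plates, actives on both sides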;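 note: plate controls were assay buffer wells for no effect and DAMGO maximal-effect wells for full effect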
TRPC4/MOR inh 2 – second selectivity test of TRPC6 modulators against mouse TRPC4. shares compounds with TRPC6 inhibitor. HEK293 TRPC4/mu-opioid, membrane potential dye fluorescence; stimulated with maximal-effect DAMGO. inhibition, % at 10 µM. 2,400 compounds, 55% hits. AID 488928;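 active = drop in membrane potential signal beyond 5 SD of the control wells in both duplicate plates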;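 note: TRPC4 counter screen for TRPC6 hits run under conditions tuned for TRPC6 not TRPC4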
TRPC6 block conf – mouse TRPC6 inhibitor confirmation | shares compounds with TRPC6 inhibitor | HEK293-TRPC6, membrane potential dye, ACh-evoked depolarization | AID 488960 | inhibition, % at 10 µM | 3,300 compounds, 43% hits;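 active = fluorescence ratio falls more than 5 SD below the full-stimulation control mean, in both duplicate runs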;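 note: integrated fluorescence ratio of peak minus minimum over baseline after agonist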
TRPC6 act confirm – confirmation of mouse TRPC6 activators | HEK293-TRPC6 membrane potential dye fluorescence, FDSS | shares compounds with TRPC6 inhibitor | activation, % at 10 µM | 2,800 compounds, 11% hits | AID 488961;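 active = ratio signal rise beyond 5 SD above unstimulated control wells' mean, seen in both duplicate runs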;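 note: plate controls were buffer EC0 wells for no effect and acetylcholine ECmax response for full effect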
Active calls of the source: *; i = inactive; · = not tested or not shown. Only some compounds are listed: those with a hit (about 2.9% of all), similar ones and a draw of the others.

SMILES | TRPC4 inh | Kir21 block | TRPC6 inhibitor | TRPC4 PAM | TRPC4 agonist | TRPC6 activator | HEK293 MPD ctr-2 | HEK293 MPD ctr 2-2 | TRPC4/MOR mod | TRPC4/MOR inh 2 | TRPC6 block conf | TRPC6 act confirm | others
Cn1c2ccccc2c(=O)c2c(=O)n(Cc3ccco3)c(-c3ccc(C(C)(C)C)cc3)nc21 | i | -0.51 | i | i | i | i | · | · | · | · | · | ·
Cc1ccc(-c2ccc(C#N)c(=O)n2CC(=O)N(C)C)cc1 | i | -0.98 | i | i | i | i | · | · | · | · | · | ·
COc1cccc2sc(N(CCCN(C)C)C(=O)COc3ccc(Cl)cc3)nc12 | i | -0.82 | i | i | i | i | · | · | · | · | · | ·
Clc1nc(-c2ccccc2)c2ccccc2n1 | i | -0.03 | i | i | i | i | · | · | · | · | · | ·
O=C1NC(Cc2c[nH]c3ccccc23)C(=O)N1Cc1ccc(CN2C(=O)NC(Cc3c[nH]c4ccccc34)C2=O)cc1 (stereo unspecified) | i | 2.4 | -5.3* | i | i | i | i | i | i | i | i | i
COc1ccc(OC)c(NC(=O)CC2C(=O)NCCN2C(=O)Nc2cccc(Cl)c2)c1 (stereo unspecified) | i | 0 | -5.9* | i | i | i | i | i | -14%* | 29%* | i | i
O=C(COc1cccc2cccnc12)N1CCc2ccccc2C1 | i | -2 | -6.2* | i | i | i | -126%* | i | -22%* | i | i | i
CNCCCOc1ccc(Cl)cc1C(C)(C)C | i | -9.6 | -6* | 50* | i | i | i | i | i | i | i | i
O=C(C1CC1)N1CCCC(c2ccc(Cl)cc2)=N1 | i | -0.1 | -7* | i | i | i | · | · | · | · | i | · | TRPC4 sel inh 2=i;TRPC4 spec=9.6%*;HEK293 MPD ctr 2-1=i;HEK293 MPD ctr-1=5.5%*
CN(CC(=O)Nc1ccc(Cl)c(C(F)(F)F)c1)C(=O)C1CSC2(C)CCC(=O)N12 (stereo unspecified) | i | 0.99 | i | i | i | i | · | · | · | · | · | ·
OCC[C@@H]1C[C@@H](O)[C@H](O)[C@]2(Cc3ccccc3O2)O1 | i | 0.44 | i | i | i | i | · | · | · | · | · | ·

Assay outcomes (PubChem BioAssay)
